# Measurements pooled from the literature.
# Protocols differ between the studies behind these lines. pIC50: −log10 of the molar value.
# KCNH2: Voltage-gated inwardly rectifying potassium channel KCNH2 (KCNH2, Homo sapiens, UniProt Q12809)
# UGT2B7: UDP-glucuronosyltransferase 2B7 (UGT2B7, Homo sapiens, UniProt P16662)
Structure (SMILES),target,test,system,setting,endpoint,value
O=C(O)C(F)(F)C(F)(F)C(F)(F)C(F)(F)C(F)(F)C(F)(F)C(F)(F)F,"Solute carrier organic anion transporter family member 2B1 (SLCO2B1, Homo sapiens, UniProt O94956)","transporter uptake, substrate",CHO,"1 min, pH 7.4",Km,149 µM
CCc1cccc(C(=O)Nc2cc(C)nn2-c2nc(CC)cc(=O)[nH]2)c1,KCNH2,"ligand displacement, radioligand",,10 µM,inhibition,0%
CC(C)N1CCC[C@H]1CNC(=O)c1cn(C2CCCC2)c(=O)c2c1c1ccccc1n2C,KCNH2,"ligand displacement, radioligand",,10 µM,inhibition,39%
C=C1CCC2C(C)(CO)C(=O)CCC2(C)C1C=CC1=CCOC1=O (stereo not drawn),UGT2B7,"enzyme activity, inhibitor",,100 µM,inhibition,90%
CN1CCN(Cc2ccc(NC(=O)c3cncc(C#Cc4cnc(N)c5ncccc45)c3)cc2C(F)(F)F)CC1,KCNH2,"ion current, inhibitor",,,pIC50,< 4.52
C=C1CC[C@@H]2[C@](C)(CO)[C@H](O)CC[C@@]2(C)[C@@H]1/C=C/C1=CCOC1=O,UGT2B7,"enzyme activity, inhibitor",,100 µM,inhibition,80%
COc1ccc(CCC2CCCC(CCc3ccc(OC)cc3)N2C[C@@H](O)CO)cc1 (stereo in doubt),KCNH2,"ion current, inhibitor, patch clamp",,,pIC50,~7.15
Clc1ccc2c(C3CCN(CCc4c[nH]c5ccccc45)CC3)c[nH]c2c1,KCNH2,"ligand displacement, radioligand",,10 µM,inhibition,99%
O=c1ccc2ccccc2o1,KCNH2,"ligand displacement, radioligand",,"10 µM, cell membranes",inhibition,-13.1%
